# Data reported in PubChem BioAssay AID504383 (The Scripps Research Institute Molecular Screening Center, 2011).
# Hit rate of the full screen: of about 2,500 compounds, about 1,200 (48%) were called active. So high a share suggests a set chosen from earlier hits. Some of the results follow. Values without a mark were called inactive.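 The calls were made as follows: active = mean activation above the low control average plus 3 SD, as set in the primary screen (cut at about 12% in these data); inactive = the rest.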
# Target: Troponin I, cardiac muscle (Homo sapiens) + Troponin T, cardiac muscle (Homo sapiens) + Troponin C, slow skeletal and cardiac muscles (Homo sapiens) (UniProt P19429+P45379+P63316)
# Assay: calcium sensitizers of cardiac thin filaments – biochemical, IANBD-TnC fluorescence, triplicate, confirmation (AID 504383);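 also: 0% = DMSO at 0.472 mM calcium and 100% = DMSO at 2.9 mM calcium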
# Settings: IANBD-labeled cardiac RTF, Ca2+ sensitivity fluorescence; at 7.2 µM; hits give high values; scaled from EC20 to saturating calcium; tested at EC20 calcium, 0.472 mM
# Summary of the method: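 Material: labelled regulated thin filaments; Reagent: 0.472 mM calcium; Incubation: 15 min compound incubation with filaments at 25 °C; Detection: filament fluorescence intensity; Evaluation: fluorescence increase normalised to calcium controls; Benchmarks: low control EC20 calcium, high control EC100 calcium.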
row,Compound,activation
1,O=C(CNC(=O)c1cccc(Cl)c1)N/N=C/c1cccnc1,11%
2,CCOc1cc(N2CCOCC2)c(OCC)cc1NC(=O)CCS(=O)(=O)c1ccc(Cl)cc1,72% (active)
3,CCOC(=O)CN1C(=O)S/C(=C/C=C/c2ccc(N(C)C)cc2)C1=O,3.71%
4,O=C(Cn1ncc2c3ccccc3n(Cc3cccc(Cl)c3)c2c1=O)NCC1CCCO1 (stereo not drawn),5.86%
5,COCC(=O)NC1CCN(S(=O)(=O)c2cccc(C(C)=O)c2)CC1,14.3% (active)
6,Nc1c(C(=O)C2CC2)sc2nc(-c3cccs3)cc(C(F)(F)F)c12,18.1% (active)
7,Cc1ccccc1NC(=O)c1nnn(-c2ccc3c(c2)OCCO3)c1N,5.33%
8,C=CCN1C(=O)/C(=C\C=C2\N(C)c3ccccc3C2(C)C)SC1=S,3.44%
9,CC(C)CN1CCC(C(=O)N2CCN(c3ccccc3F)CC2)CC1,4.79%
10,O=C(c1ccco1)N1CCN(c2ncnc3c(-c4ccc(Cl)cc4)nsc23)CC1,112% (active)
11,Cc1nc(NC(=O)c2ccccc2[N+](=O)[O-])sc1C(=O)N(C)C,11.2%
12,Cc1nc(Cl)c2c(n1)NC1=C(O2)C(=O)CCC1,10.5%
13,C=CCNc1sc(C(=O)c2ccc(Br)s2)c(N)c1C#N,98% (active)
14,Cc1ccc(NC(=O)COC(=O)/C=C/c2c(C)nn(-c3ccc(F)cc3)c2Cl)cc1F,8%
15,Cc1c(N2C(=O)/C(=C\c3ccc(N(C)C)cc3)N(C)C2=S)c(=O)n(-c2ccccc2)n1C,6.77%
16,O=C1N(c2cccc(Cl)c2)C(c2ccccc2)N2CCCN12 (stereo not drawn),6.5%
17,CCN(c1ccccc1)S(=O)(=O)c1ccc(OC)c(NC(=O)Cn2cnc3c2c(=O)n(C)c(=O)n3C)c1,18.8% (active)
18,CCOC(=O)COc1c(Cl)cc(C2NC(=S)NC(c3ccccc3)=C2C(C)=O)cc1OC (stereo not drawn),10.2%
19,COc1ccccc1C1=NOC(Cn2c(=O)c3c(ncn3C)n(C)c2=O)C1 (stereo not drawn),7.68%
20,CCCN1C(=O)S/C(=C\c2ccc(N3CCOCC3)o2)C1=O,1.26%
21,CC1=NN(c2ccc(Br)cc2)C(=O)/C1=C/c1ccc(-c2ccccc2C(=O)O)o1,10.1%

row,Compound,activation
1,O=c1[nH]c2ccccc2nc1/C=C/c1ccc(F)cc1,9.41%
2,COc1ccc(N(C)S(=O)(=O)c2ccc(Cl)c(C(=O)NCCc3ccc(Cl)cc3)c2)cc1,89% (active)
3,CCC(=O)N(C)CCc1cc2c(c(OC)c1/C=N/NC(=O)c1ccc(Br)cc1)OCO2,8.22%
4,COc1ccc(/C=N/NC(=O)c2cccc([N+](=O)[O-])c2)cc1O,15.3% (active)
5,O=C(CSC1=NS(=O)(=O)c2ccccc2N1)N1CCCCC1,68.3% (active)
6,CC(C)OC(=O)c1c2c(n3ccccc13)C(=O)c1ccccc1C2=O,9.36%
7,COc1ncnc2c1NC1=C(S2)C(=NCCC(=O)O)CC(C)(C)C1,70.3% (active)
8,COC(=O)CCCNC(=O)CCc1nnc(-c2ccc(-c3ccccc3)cc2)o1,10.8%
9,Nc1nc(SCC(=O)Nc2ccccc2)nc2nc3c(cc12)CCCC3,12.6% (active)
10,O=c1oc2c(CN3CCCCC3)c(O)ccc2cc1-c1nc2ccccc2[nH]1,224% (active)
11,CCCCNC(=O)COC(=O)c1c2c(nc3ccccc13)/C(=C\c1cccs1)CC2,6.15%
12,Cc1noc(C)c1C(=O)Nc1nc2ccccc2s1,28.4% (active)
13,CN(/N=C/c1ccc(-c2ccc([N+](=O)[O-])cc2)o1)c1ccccc1,30.8% (active)
14,CCN1/C(=C/c2ccc3cc(C)ccc3[n+]2CC)Sc2ccc3sccc3c21,11.7% (active)
15,COCCn1c(C)cc(C(=O)COC(=O)c2ccc(Cl)c(S(N)(=O)=O)c2)c1C,13% (active)
16,CN(C)c1ccc(C=C2SC(=S)NC2=O)cc1,11.7% (active)
17,CN1CCc2c(sc3c2C(=O)NC(c2cccs2)N3)C1 (stereo not drawn),9.65%
18,CC1CCN(c2ccc3c(c2)S(=O)(=O)c2ccccc2C3=O)CC1,9.57%
19,CCOC(=O)c1c(C)[nH]c(C2=NNC(=NC(C)COC)SC2)c1C (stereo not drawn),81% (active)
20,CCOc1ccc(C(C(=O)NC2CCCCC2)N(C(=O)Cc2cccs2)c2ccc(-n3cnnn3)c(OC)c2)cc1 (stereo not drawn),3.97%
21,N#Cc1c(NC(=O)C2CC=CCC2C(=O)O)sc2c1CCCCCC2 (stereo not drawn),6.81%

row,Compound,activation
1,CCOc1ccc(C(=O)NC2CCN(C(=O)Nc3ccccc3OC)CC2)cc1,2.1%
2,CCOc1ccccc1N(CC(=O)Nc1ccc(OC)c(OC)c1)S(=O)(=O)c1ccccc1,5.99%
3,CN(C)c1ccc(/C=C/C(=O)c2cccc(Br)c2)cc1,9.43%
4,CN1C(=O)/C(=C\C=C2/CCCN2C)N(C)C1=S,173% (active)
5,CCOC(=O)c1c(/N=C/c2cccc([N+](=O)[O-])c2O)sc(C)c1C,7.57%
6,O=C(Cn1c2[n+](c3ccc(C(F)(F)F)cc31)CCCCC2)Nc1ccccc1,0.79%
7,COc1ccc(/C(C)=N/N2C(=O)c3ccccc3NC2c2ccc(O)c(OC)c2)cc1 (stereo not drawn),9.34%
8,COc1ccccc1N1C(=O)C2C(C(=O)c3ccccc3)=NN(c3ccccc3)C2C1=O (stereo not drawn),11.7% (active)
9,CC(C)CSC1=NSC2=NC(=O)/C(=C\c3coc4ccccc4c3=O)C(=N)N12,45.1% (active)
10,CC(C)CN(C(=O)CCCc1nc2ccccc2c(=O)[nH]1)c1c(N)n(Cc2ccccc2)c(=O)[nH]c1=O,8.94%
11,CCCCN1C(=O)/C(=C/C=C2/CC(C)(C)CN2C)SC1=S,2.58%
12,O=C(c1ccc2c(=O)n3c(nc2c1)CCCCC3)N1CCN(c2cccc(Cl)c2)CC1,0.38%
13,COc1ccc2cc(CN(CC3CCCO3)C(=S)NCc3ccco3)c(=O)[nH]c2c1 (stereo not drawn),1.66%
14,CC(=O)c1cc2c(cc1N/C(=N/S(=O)(=O)c1ccc(Br)cc1)c1ccccc1)OCO2,5.61%
15,Fc1ccc(CN2CC[C@H]3C=CCc4cccc(c43)C2)cc1,144% (active)
16,Cc1cc(C=C2C(=O)c3ccccc3C2=O)c(C)n1-c1ccccc1,94.4% (active)
17,N#C/C(=C\c1ccc(-c2ccccc2C(=O)O)o1)c1nc2ccccc2[nH]1,14.2% (active)
18,Cc1cc(C)n(-c2nc3ccccc3nc2Nc2ccc3[nH]c(=O)[nH]c3c2)n1,15.9% (active)
19,Cc1ccc(C(=O)/C=C/c2cn(CC(O)CN3CCOCC3)c3ccccc23)cc1 (stereo not drawn),-2.05%
20,CCCCC1OC2(C)OC(=N)C1(C#N)C(C#N)(C#N)C2c1ccccc1 (stereo not drawn),8.3%
21,CCC(C(=O)O)N1C(=O)/C(=C/c2cccn2C)SC1=S (stereo not drawn),52.1% (active)
